Measured values: ChEMBL document CHEMBL1146374, “Clubbed triazoles: a novel approach to antitubercular drugs” (Eur J Med Chem, 2007)
≈ marks a conversion by molar mass, not a printed value.

Assays:
Pseudomonas aeruginosa = test: Antibacterial activity against Pseudomonas aeruginosa at 50 to 100 uM after 24 hrs by well diffusion method; type: functional
In short: (§1)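 Agar well diffusion: nutrient agar plates with 10 mm wells cut by sterile cork borer; 24-h subcultured bacteria swabbed onto the plates from nutrient broth. Compounds were dissolved in chloroform and added to wells at […]. Gentamycin served as the standard antibiotic.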

Salmonella typhi = test: Antibacterial activity against Salmonella typhi at 50 to 100 uM after 24 hrs by well diffusion method; type: functional, Salmonella enterica subsp. enterica serovar Typhi
In short: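 Agar well diffusion on nutrient agar plates; wells cut with a 10 mm sterile cork borer. Plates swabbed with 24-h subcultured bacteria from nutrient broth. Compounds dissolved in chloroform and added to wells at a range of concentrations. Gentamycin was the standard.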

Escherichia coli = test: Antibacterial activity against Escherichia coli at 50 to 100 uM after 24 hrs by well diffusion method; type: functional; in short: as §1
[1] = tested on: Mycobacterium tuberculosis; test: (§2) Antituberculosis activity against Mycobacterium tuberculosis H37Rv by Microplate Alamar Blue Assay; type: functional
In short: (§3)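 MIC against M. tuberculosis H37Rv (ATCC 27294) in BACTEC 12B medium by broth microdilution (MABA). Primary actives were retested at lower concentrations. MIC is the lowest concentration giving a […] fluorescence reduction versus controls. Fluorescent compounds were run in the BACTEC 460 radiometric system. Rifampin was the reference.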

[2] = tested on: Mycobacterium tuberculosis; test: Growth inhibition of Mycobacterium tuberculosis H37Rv at 6.25 ug/ml by Microplate Alamar Blue Assay; type: functional; settings: read-out: GI
In short: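 Primary single-concentration screen against M. tuberculosis H37Rv (ATCC 27294) in BACTEC 12B medium by MABA broth microdilution, read as % inhibition. Compounds that fluoresce were tested in the BACTEC 460 radiometric system. More than 95% inhibition was the activity cutoff.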

[3] = Cytotoxicity against Vero-C1008 cells at 6.25 to 50 ug/ml; type: cell-based; settings: chlorocebus sabaeus
In short: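 Vero-C-1008 cells were exposed to compounds at several concentrations across 6.25–50 µg/ml. Cytotoxicity was read out by neutral red uptake.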

Staphylococcus aureus = test: Antibacterial activity against Staphylococcus aureus at 50 to 100 uM after 24 hrs by well diffusion method; type: functional; in short: as §1
[4] = tested on: Mycobacterium tuberculosis; test: as §2; type: functional; in short: as §3; remark: listed apart in the source

| SMILES | zone of inhibition (Pseudomonas aeruginosa) | Inhibition (Salmonella typhi) | zone of inhibition (Escherichia coli) | MIC [1] | inhibition of growth at 6.25 µg/mL [2] | Activity [3] | zone of inhibition (Staphylococcus aureus) | MIC [4] |
| --- | --- | --- | --- | --- | --- | --- | --- | --- |
| CC(=O)Nc1nc(Cc2nnc(S)n2N)cs1 | 16 mm | 14% | 15 mm | 6.25 µM (≈ 1.69 µg/mL) | 100% | Non-toxic | 18 mm | < 6.25 µg/mL |
| N#CCSc1nnc(Cc2csc(NC(=O)c3ccccc3)n2)n1NC(=O)c1ccccc1 | 24 mm | 18% | 22 mm | 3.13 µM (≈ 1.49 µg/mL) | 100% | Non-toxic | 26 mm | < 6.25 µg/mL |
| NNC(=O)CSc1nnc(Cc2csc(NC(=O)c3ccccc3)n2)n1NC(=O)c1ccccc1 | 34 mm | 29% | 30 mm | 6.25 µM (≈ 3.18 µg/mL) | 100% | Non-toxic | 33 mm | < 6.25 µg/mL |
| O=C(O)CCNc1nc(Cc2nnc(SCC(=O)N/N=C\c3ccccc3)n2NC(=O)c2ccccc2)cs1 | 12 mm | 12% | 14 mm | 3.13 µM (≈ 1.77 µg/mL) | 98% | Non-toxic | 18 mm | < 6.25 µg/mL |
| NNC(=O)CSc1nnc(Cc2csc(NC(=O)CCl)n2)n1NC(=O)c1ccccc1 | 16 mm | 14% | 12 mm | 3.13 µM (≈ 1.51 µg/mL) | 98% | Non-toxic | 16 mm | < 6.25 µg/mL |
| CC(=O)Nc1nc(Cc2nnc(SCC(=O)NN)n2NC(=O)c2ccccc2)cs1 | 32 mm | 24% | 26 mm | 3.13 µM (≈ 1.4 µg/mL) | 100% | Non-toxic | 32 mm | < 6.25 µg/mL |
| O=C(CSc1nnc(Cc2csc(NC(=O)c3ccccc3)n2)n1NC(=O)c1ccccc1)N/N=C/c1ccccc1 | 30 mm | 27% | 30 mm | 0.39 µM (≈ 0.233 µg/mL) | 98% | Non-toxic | 32 mm | < 6.25 µg/mL |
